OX1R antag-1: antagonists of human orexin 1 receptor; O43613; CHO/OX1R cells, Fluo-8 calcium fluorescence, orexin A; inhibition, % at 5 µM; actives 0.43% (n = 330,000); AID 434989;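 active = inhibition above its plate's threshold, mean inhibition of all tested compounds on the plate plus 3 SD, cut at about 37% in these data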
TAAR1 antagonist: antagonists of human TAAR1. Q96RJ0. CHO RD-HGA16 TAAR1, Fluo-8 calcium fluorescence, antagonist. inhibition, % at 3 µM. actives 1.5% (n = 360,000). AID 624466;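 active = inhibition above a per-plate cutoff, the mean inhibition of test compounds on that plate plus 3 SD, cut at about 49% in these data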
Target sequence (Q96RJ0 whole entry, looked up): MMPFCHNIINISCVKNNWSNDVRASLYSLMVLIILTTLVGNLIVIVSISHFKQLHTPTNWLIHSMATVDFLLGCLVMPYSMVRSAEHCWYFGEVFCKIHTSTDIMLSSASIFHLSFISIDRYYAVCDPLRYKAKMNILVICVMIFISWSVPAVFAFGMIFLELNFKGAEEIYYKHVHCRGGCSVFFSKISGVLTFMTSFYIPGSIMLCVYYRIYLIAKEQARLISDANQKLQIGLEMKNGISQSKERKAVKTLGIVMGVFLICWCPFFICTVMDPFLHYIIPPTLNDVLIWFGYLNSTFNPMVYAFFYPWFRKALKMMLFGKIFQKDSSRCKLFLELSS
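Test system: RD-HGA16 CHO cells with stable hTAAR1 and Gα16 / Probe or stimulus: EC80 β-phenethylamine stimulus / Times: seeding 17-24 h prior, 75-min 37 °C, 30-min RT dye loading / Detection: Fluo-8 calcium-sensitive fluorescence / Read-out basis: % inhibition scaled between DMSO and EC80 PEA controls / Repeats: singlicate, one well per test compound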
TAAR1 agonist: human TAAR1 agonism. Q96RJ0. CHO RD-HGA16 TAAR1, Fluo-8 calcium fluorescence; vehicle wells 0%, saturating PEA agonist 100%. activation, % at 3 µM. actives 0.99% (n = 360,000). AID 624467;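 active = activation above the mean activation of all test compounds in the run plus 3 SD, cut at about 38% in these data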
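System: CHO-derived RD-HGA16 cells with stable Gα16 and human TAAR1 / Times: 17-24 h plating, Fluo-8 75 min 37 °C, 30 min RT / Technique: calcium-sensitive Fluo-8 signal, excitation 470-495, emission 515-575 nm / Measure: % activation relative to PEA EC100 response / Benchmarks: DMSO and PEA EC100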
CHO parental Ca: signal in parental CHO cells, OX1R antagonist counter-screen | parental CHO-K1, ATP-induced calcium, Fluo-8 fluorescence | inhibition, % at 5.6 µM | actives 0.63% (n = 330,000);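 active = inhibition above that plate's mean sample inhibition plus 3 SD, cut at about 26% in these data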
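material = parental CHO cells | also added = ATP as calcium-mobilizing challenge | dosing = single point at 5.6 µM | detection = intracellular calcium via Fluo-8 no-wash fluorescent dye | read-out = % inhibition | benchmarks = low control ATP plus DMSO, high control DMSO only | repeats = one well per compound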
GPR7 antagonist: antagonists of human GPR7 (neuropeptides B/W receptor 1) | P48145 | GPR7-expressing cells, fluorescence antagonist assay | inhibition, % at 4.4 µM | actives 1.1% (n = 290,000) | AID 1861; in the data active = inhibition above about 16%, passing the limit was not always enough;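 also: cells stimulated with the agonist NPW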
Target sequence (P48145 whole entry, looked up): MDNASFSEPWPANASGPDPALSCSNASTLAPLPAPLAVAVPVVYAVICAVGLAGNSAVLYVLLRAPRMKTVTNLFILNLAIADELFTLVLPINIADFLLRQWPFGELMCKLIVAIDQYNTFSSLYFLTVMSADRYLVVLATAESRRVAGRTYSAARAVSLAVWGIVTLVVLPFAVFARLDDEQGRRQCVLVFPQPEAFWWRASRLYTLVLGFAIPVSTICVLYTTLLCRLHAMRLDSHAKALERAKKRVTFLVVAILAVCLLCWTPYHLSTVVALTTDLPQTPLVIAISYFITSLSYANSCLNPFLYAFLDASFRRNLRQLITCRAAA
OX1R antag-2: OX1R (human) antagonism | OX1R-expressing cells, FRET antagonist read-out | inhibition, % at 6.6 µM | actives 1.8% (n = 330,000); in the data active = inhibition mostly above about 38%, no sharp cut-off; inactive = mostly below about 40%
OX1R HTRF conf: confirmation of human orexin 1 receptor antagonists, HTRF format | OX1R-expressing cells, HTRF antagonist assay | inhibition, % at 6.6 µM | shares compounds with OX1R antag-2 | actives 49% (n = 1,800); in the data active = inhibition above about 55%;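 also: CHO cells expressing OX1R stimulated with orexin A at about EC80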
CHO-K1 HTRF: counter-screen: parental CHO-K1 HTRF response | shares compounds with OX1R antag-2 | parental CHO-K1 cells, HTRF counterscreen | inhibition, % at 6.6 µM | actives 48% (n = 1,800); in the data active = inhibition above about 17%
Hits are given with their value. Only some compounds are listed: those with a hit (about 4.6% of all), similar ones and a draw of the others.

Screening Cc1onc(-c2ccccc2)c1C(=O)OCC(=O)N(C)c1ccccc1 returned OX1R antag-1 inactive, TAAR1 antagonist inactive, TAAR1 agonist inactive, CHO parental Ca inactive and OX1R antag-2 inactive.
Screening O=[N+]([O-])c1cccc2c(N3CCCC3)ccnc12 returned OX1R antag-1 inactive, TAAR1 antagonist inactive, TAAR1 agonist inactive, CHO parental Ca inactive, GPR7 antagonist inactive, OX1R antag-2 131.6, OX1R HTRF conf 61.2 and CHO-K1 HTRF 101.1.
Screening C=CCNC(=O)c1ccc2c(c1)S(=O)(=O)c1ccccc1C2=O returned OX1R antag-1 inactive, TAAR1 antagonist inactive, TAAR1 agonist inactive, CHO parental Ca inactive, OX1R antag-2 126, OX1R HTRF conf 58 and CHO-K1 HTRF 58.
For c1cncc(-c2nc(NCC3COc4ccccc4O3)c3ccccc3n2)c1 (centres undefined) the results were OX1R antag-1 inactive, TAAR1 antagonist 54, TAAR1 agonist inactive, CHO parental Ca inactive, GPR7 antagonist inactive, OX1R antag-2 95, OX1R HTRF conf 56 and CHO-K1 HTRF inactive.
For CCn1c(SCC(=O)c2[nH]c(C)c(C(C)=O)c2C)nnc1-c1cccs1 the results were OX1R antag-1 inactive, TAAR1 antagonist inactive, TAAR1 agonist inactive, CHO parental Ca inactive, GPR7 antagonist inactive and OX1R antag-2 inactive.
`Cc1ccc(NC(=O)CSc2nnc3ccc(-c4cccnc4)nn23)cc1` gave OX1R antag-1 inactive, TAAR1 antagonist inactive, TAAR1 agonist inactive, CHO parental Ca inactive and OX1R antag-2 inactive.
CC(=O)OCCNc1cc(SC(C)C)c2nonc2c1[N+](=O)[O-] was read as OX1R antag-1 inactive, TAAR1 antagonist inactive, TAAR1 agonist inactive, CHO parental Ca inactive, GPR7 antagonist inactive, OX1R antag-2 104, OX1R HTRF conf inactive and CHO-K1 HTRF 72.
Screening Cc1cc[n+](-c2nc3ccccc3nc2C(=C=[N-])C#N)cc1 returned OX1R antag-1 inactive, TAAR1 antagonist inactive, TAAR1 agonist inactive, CHO parental Ca inactive, GPR7 antagonist inactive, OX1R antag-2 121, OX1R HTRF conf inactive and CHO-K1 HTRF 63.
For CCOC(=O)C1CCN(C(=O)C2CCN(C(=O)c3ccc([N+](=O)[O-])cc3)CC2)CC1 the results were OX1R antag-1 inactive, CHO parental Ca inactive, GPR7 antagonist inactive, OX1R antag-2 81.2, OX1R HTRF conf inactive and CHO-K1 HTRF 26.5.
For CCN(CC)CCCn1c2c(c(SCC(=O)Nc3cc(OC)cc(OC)c3)nc1=O)CCC2 the results were OX1R antag-1 inactive, TAAR1 antagonist inactive, TAAR1 agonist inactive, CHO parental Ca inactive and OX1R antag-2 inactive.
Screening Cc1cc(OC(C)C(=O)N2CCN(c3ccccc3)CC2)c2c(C)c(C)c(=O)oc2c1 (centres undefined) returned OX1R antag-1 inactive, TAAR1 antagonist inactive, TAAR1 agonist inactive, CHO parental Ca inactive, GPR7 antagonist inactive and OX1R antag-2 inactive.
For O=C(c1ccc(NS(=O)(=O)c2ccc(F)cc2)cc1)N1CCCCCC1 the results were OX1R antag-1 inactive, TAAR1 antagonist inactive, TAAR1 agonist inactive, CHO parental Ca inactive and OX1R antag-2 inactive.
`Cc1ccc(C)c(N(CC(=O)NC(C)(C)C)C(=O)CNC(=O)c2cccs2)c1` gave OX1R antag-1 inactive, TAAR1 antagonist inactive, TAAR1 agonist inactive, CHO parental Ca inactive, GPR7 antagonist inactive, OX1R antag-2 115, OX1R HTRF conf inactive and CHO-K1 HTRF inactive.
`COc1cc(/C=C/C(=O)OCC(=O)Nc2ccc(S(N)(=O)=O)cc2)ccc1O` gave OX1R antag-1 inactive, TAAR1 antagonist inactive, TAAR1 agonist inactive, CHO parental Ca inactive, GPR7 antagonist inactive and OX1R antag-2 inactive.
COc1ccc2c(c1)c(C(C)=O)c(C)n2C was read as OX1R antag-1 inactive, TAAR1 antagonist inactive, TAAR1 agonist inactive, CHO parental Ca inactive, GPR7 antagonist inactive and OX1R antag-2 inactive.
`O=C(NCCO)c1ccc2nc(-c3ccco3)c(-c3ccco3)nc2c1` gave OX1R antag-1 inactive, TAAR1 antagonist inactive, TAAR1 agonist inactive, CHO parental Ca inactive, GPR7 antagonist inactive, OX1R antag-2 109, OX1R HTRF conf inactive and CHO-K1 HTRF 58.
Screening CC[n+]1ccccc1/C=C/c1ccc(N(C)C)cc1 returned TAAR1 antagonist inactive, TAAR1 agonist inactive and GPR7 antagonist inactive.
`O=C(O)c1ccc(S(=O)(=O)Nc2ccc(O)c(Sc3nc4ccccc4s3)c2)cc1` gave OX1R antag-1 inactive, TAAR1 antagonist inactive, TAAR1 agonist inactive, CHO parental Ca inactive, GPR7 antagonist inactive and OX1R antag-2 inactive.
Screening CC(=O)N(C(C)=O)N1C(=O)c2cccc3c(N4CCOCC4)ccc(c23)C1=O returned OX1R antag-1 inactive, TAAR1 antagonist inactive, TAAR1 agonist inactive, CHO parental Ca inactive, GPR7 antagonist inactive, OX1R antag-2 119, OX1R HTRF conf inactive and CHO-K1 HTRF 40.
For O=C(CN1C(=O)c2ccccc2C1=O)NC1CCCCCC1 the results were OX1R antag-1 inactive, TAAR1 antagonist inactive, TAAR1 agonist inactive, CHO parental Ca inactive, GPR7 antagonist inactive and OX1R antag-2 inactive.
C[C@@H](CN=[N+]=[N-])CN1CC[C@H](C(C)(C)C)CCC1=O was read as OX1R antag-1 inactive, TAAR1 antagonist inactive, TAAR1 agonist inactive, CHO parental Ca inactive, GPR7 antagonist inactive and OX1R antag-2 inactive.
Screening COC(=O)c1sc(NC(=O)c2ccc([N+](=O)[O-])o2)c(C#N)c1C returned OX1R antag-1 inactive, TAAR1 antagonist inactive, TAAR1 agonist inactive, CHO parental Ca inactive, GPR7 antagonist inactive, OX1R antag-2 91.5, OX1R HTRF conf 64.0 and CHO-K1 HTRF 29.6.
Screening CCC1=Nc2ccccc2-c2nnc(SC)nc2O1 returned OX1R antag-1 inactive, TAAR1 antagonist inactive, TAAR1 agonist inactive, CHO parental Ca inactive, GPR7 antagonist inactive, OX1R antag-2 196.7, OX1R HTRF conf 68.1 and CHO-K1 HTRF 94.9.
For c1ccc2nc(-c3ccc(N4CCOCC4)cc3)ccc2c1 the results were OX1R antag-1 inactive, TAAR1 antagonist inactive, TAAR1 agonist inactive, CHO parental Ca inactive, GPR7 antagonist inactive and OX1R antag-2 inactive.
Screening NC(=O)CSc1nc2ccccc2c(=O)n1Cc1ccco1 returned OX1R antag-1 inactive, TAAR1 antagonist inactive, TAAR1 agonist inactive, CHO parental Ca inactive, GPR7 antagonist inactive and OX1R antag-2 inactive.
`O=C(Nc1ccc(N2CCOCC2)cc1)c1ccc([N+](=O)[O-])o1` gave OX1R antag-1 inactive, TAAR1 antagonist inactive, TAAR1 agonist inactive, CHO parental Ca inactive, GPR7 antagonist inactive, OX1R antag-2 94.8, OX1R HTRF conf inactive and CHO-K1 HTRF inactive.

Bioassay records as filed in PubChem.
